Active and inactive are the calls of the source.

Data set [1] deals with Lactobacillus. Put plainly: Antibacterial activity against Lactobacillus-mediated vaginal infection in woman at 5% treated via intravaginal gels every 12 hrs for 2 days measured post application. The following applies: Vagina. In kind it is functional. The essentials: (§1)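 Double-blind randomized study. Women self-applied intravaginal gel (warming-gel vehicle) with 0, 0.5 or 5% GML every 12 h for 2 days. Swabs were taken before and just after the first dose and 12 h after the last dose, placed in 1 ml Todd Hewitt broth, serially diluted and plated on chocolate agar (37°C, 7% CO2, up to 3 days). Organisms were identified by colony features as CFU/ml secretions, visit 1 vs visit 2. Detection limit 10^2 CFU/ml.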

The species entered for data set [2] is Homo sapiens. Put plainly: Toxicity in woman with Gardnerella vaginalis-mediated vaginal infection assessed as adverse events at 5% treated via intravaginal gels every 12 hrs for 2 days measured post application. In kind it is organism-based, Vagina. The note with it: in vivo, other.
In data set [3] the test system is Candida. Nature of the data set: Antifungal activity against Candida-mediated vaginal infection in woman assessed as effect on vaginal pH at 5% treated via intravaginal gels every 12 hrs for 2 days measured post application. In kind it is functional, organism-based. The following applies: Vagina. The essentials:
(§2)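 Women self-applied vaginal gels containing 0, 0.5 or 5% GML in a warming-gel vehicle every 12 h for 2 days. Vaginal pH was measured at visit 1 (before the first dose) and visit 2, and the two visits were compared.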

The subject of data set [4] is Candida. Nature of the data set: Antifungal activity against Candida-mediated vaginal infection in woman assessed as effect on vaginal pH at 0.5% treated via intravaginal gels every 12 hrs for 2 days measured post application. In kind it is functional, organism-based. The following applies: Vagina. In short, it runs like this: as §2
Data set [5] concerns Pichia kudriavzevii. Put plainly: Antifungal activity against Candida krusei assessed as => 3-log drop in number of fungal CFU/ml at 500 ug/ml after 4 to 8 hrs. In kind it is functional, organism-based. In short, it runs like this:
(§3)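 Candida species (C. albicans SC5314 and clinical isolates, C. glabrata, C. kefyr, C. parapsilosis, C. tropicalis, C. krusei) grown 24 h at 37°C with 200 rpm shaking in 25 ml Todd Hewitt broth with GML at 0, 50, 100 or 500 μg/ml. CFU were counted at time points by serial dilution and plating. Fungicidal was defined as a ≥3-log CFU/ml drop.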

Data set [6] concerns Lactobacillus. Put plainly: Antibacterial activity against Lactobacillus-mediated vaginal infection in woman assessed as effect on vaginal pH at 0.5% treated via intravaginal gels every 12 hrs for 2 days measured post application. The following applies: Vagina. In kind it is functional. In short, it runs like this:
as §2

The test system of data set [7] is Gardnerella vaginalis. Nature of the data set: Antibacterial activity against Gardnerella vaginalis-mediated vaginal infection in woman assessed as effect on vaginal pH at 0.5% treated via intravaginal gels every 12 hrs for 2 days measured post application. In kind it is functional, organism-based. The note with it: Vagina. In short, it runs like this: as §2
The test system of data set [8] is Lactobacillus. Nature of the data set: Antibacterial activity against Lactobacillus-mediated vaginal infection in woman at 0.5% treated via intravaginal gels every 12 hrs for 2 days measured post application. It counts as functional. The note with it: Vagina. In short, it runs like this:
as §1

In data set [9] the test system is Gardnerella vaginalis. Put plainly: Antibacterial activity against Gardnerella vaginalis-mediated vaginal infection in woman at 0.5% treated via intravaginal gels every 12 hrs for 2 days measured post application. In kind it is functional, organism-based. The following applies: Vagina. The essentials:
as §1

Data set [10] relates to Candida tropicalis. Put plainly: Antifungal activity against Candida tropicalis assessed as => 3-log drop in number of fungal CFU/ml at 500 ug/ml after 4 to 8 hrs. In kind it is functional, organism-based. The essentials:
as §3

Data set [11] relates to Gardnerella vaginalis. Nature of the data set: Antibacterial activity against Gardnerella vaginalis assessed as => 3-log drop in number of fungal CFU/ml at 1 to 10 ug/ml after 24 hrs. In kind it is functional, organism-based.
In data set [12] the test system is Lactobacillus. Put plainly: Antibacterial activity against Lactobacillus-mediated vaginal infection in woman assessed as effect on vaginal pH at 5% treated via intravaginal gels every 12 hrs for 2 days measured post application. It counts as functional. The following applies: Vagina. In short, it runs like this:
as §2

The subject of data set [13] is Gardnerella vaginalis. Nature of the data set: Antibacterial activity against Gardnerella vaginalis-mediated vaginal infection in woman at 5% treated via intravaginal gels every 12 hrs for 2 days measured post application. It counts as functional, organism-based. The note with it: Vagina. In short, it runs like this:
as §1

The subject of data set [14] is Candida parapsilosis. Put plainly: Antifungal activity against Candida parapsilosis assessed as => 3-log drop in number of fungal CFU/ml at 500 ug/ml after 4 to 8 hrs. In kind it is functional, organism-based. In short, it runs like this:
as §3

Data set [15] has as its system Kluyveromyces marxianus. Nature of the data set: Antifungal activity against Candida pseudotropicalis kefyr assessed as => 3-log drop in number of fungal CFU/ml at 100 ug/ml after 4 to 8 hrs. It counts as functional, organism-based. In short, it runs like this:
as §3

Data set [16] relates to Gardnerella vaginalis. Nature of the data set: Antibacterial activity against Gardnerella vaginalis-mediated vaginal infection in woman assessed as effect on vaginal pH at 5% treated via intravaginal gels every 12 hrs for 2 days measured post application. It counts as functional, organism-based. The following applies: Vagina. In short, it runs like this:
as §2

The species entered for data set [17] is Homo sapiens. Put plainly: Toxicity in woman with vaginal infection assessed as adverse events at 5% treated via intravaginal gels every 12 hrs for 2 days measured post application. The following applies: in vivo, other.
Data set [18] relates to Candida. Put plainly: Antifungal activity against Candida-mediated vaginal infection in woman at 5% treated via intravaginal gels every 12 hrs for 2 days measured post application. It counts as functional, organism-based. The note with it: Vagina. The essentials:
as §1

The species named for data set [19] is Homo sapiens. Nature of the data set: Toxicity in woman with Candida-mediated vaginal infection assessed as adverse events at 5% treated via intravaginal gels every 12 hrs for 2 days measured post application. It counts as organism-based, Vagina. The note with it: in vivo, other.
Data set [20] concerns Candida albicans. Put plainly: Antifungal activity against Candida albicans SC5314 assessed as => 3-log drop in number of fungal CFU/ml at 100 ug/ml after 4 to 8 hrs. In kind it is functional, organism-based. In short, it runs like this:
as §3

Data set [21] deals with Nakaseomyces glabratus. Put plainly: Antifungal activity against Candida glabrata assessed as => 3-log drop in number of fungal CFU/ml at 500 ug/ml after 4 to 8 hrs. In kind it is functional, organism-based. In short, it runs like this: as §3
Data set [22] has as its system Candida albicans. Put plainly: Antifungal activity against Candida albicans SC5314 clinical isolate at 100 ug/ml after 24 hrs. In kind it is functional, organism-based. The essentials: as §3
Data set [23] relates to Candida. Put plainly: Antifungal activity against Candida-mediated vaginal infection in woman at 0.5% treated via intravaginal gels every 12 hrs for 2 days measured post application. In kind it is functional, organism-based. The following applies: Vagina. In short, it runs like this: as §1

For the compound `CCCCCCCCCCCC(=O)OCC(O)CO` (stereo not drawn) [GLYCEROL MONOLAURATE], the result in data set [1], in data set [3], in data set [4], in data set [6], in [7] and in data set [8] was inactive. In addition, the result in [12] and in data set [16] was inactive. Besides, the Activity entry in data set [2], in data set [17] and in data set [19] was “Non-toxic” throughout. The result in data set [5], in data set [9], in [10], in [11], in data set [13] and in data set [14] was Active. Further, the result in data set [15], in [18], in data set [20], in [21], in [22] and in data set [23] was Active.

The record behind these values is ChEMBL document CHEMBL1240373, “Glycerol monolaurate inhibits Candida and Gardnerella vaginalis in vitro and in vivo but not Lactobacillus” (Antimicrob Agents Chemother, 2010).
